Measured values taken from ChEMBL document CHEMBL3085679, “Combining in silico and biophysical methods for the development of Pseudomonas aeruginosa quorum sensing inhibitors: an alternative approach for structure-based drug design” (J Med Chem, 2013).
pIC50, pKd: −log10 of the molar value. The source made the active and inactive calls. The calls are words filed in the database; no cut-off is given here.

Experiments:
[1] = Inhibition of Pseudomonas aeruginosa recombinant His6-tagged PqsD expressed in Escherichia coli BL21(lambda DE3) assessed as anthraniloyl-CoA and beta-ketodecanoic acid conversion to heptyl-4-hydroxyquinoline preincubated for 10 mins prior to substrate addition by LC-MS/MS analysis
Outline: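 HHQ formation from anthraniloyl-CoA and β-ketodecanoic acid by purified PqsD (0.1 µM) in 0.05 M MOPS pH 7.0, 0.005% Triton X-100, 0.5% final DMSO; 10 min preincubation with inhibitor at 37 °C, started with anthraniloyl-CoA (5 µM final) and β-ketodecanoic acid (70 µM final); HHQ quantified by LC-MS, DMSO control set to 100%; triplicates.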

Pseudomonas aeruginosa [2] = test: Competitive binding affinity to Pseudomonas aeruginosa recombinant His6-tagged PqsD ACoA-channel expressed in Escherichia coli BL21(lambda DE3) at 100 uM by SPR analysis in presence of (2-nitrophenyl)(phenyl)methanol
Outline: (§1)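 SPR competition: amine-coupled PqsD on CMD500M chip preincubated by adding competitor (100 µM) to running buffer (50 mM MOPS pH 8.0, 150 mM NaCl, 5% DMSO, 0.1% Triton X-100), flushed at 50 µL/min until stable; test compounds (100 µM) then injected twice at 10 µL/min, 120 s association, 300 s dissociation.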

Pseudomonas aeruginosa [3] = test: Binding affinity to Pseudomonas aeruginosa recombinant His6-tagged PqsD R223A mutant expressed in Escherichia coli BL21(lambda DE3) at 100 uM by SPR analysis
Outline: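 Recombinant His6-PqsD R223A (E. coli BL21(λDE3), Ni-NTA purified) amine-coupled to CMD500M chip at 5000-6000 RU. Compounds diluted from 10 mM DMSO stock to 100 µM final in running buffer (50 mM MOPS pH 8.0, 150 mM NaCl, 5% DMSO, 0.1% Triton X-100). Run at 12 °C, 50 µL/min. Each compound injected twice, 120 s association, 300 s dissociation. Data double-referenced against blanks and DMSO calibration.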

Pseudomonas aeruginosa [4] = test: Binding affinity to Pseudomonas aeruginosa recombinant His6-tagged PqsD expressed in Escherichia coli BL21(lambda DE3) at 100 uM by SPR analysis
Outline: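 SPR: wild-type or R223A mutant PqsD amine-coupled to CMD500M chip (5000-6000 RU) at 12 °C; running buffer 50 mM MOPS pH 8.0, 150 mM NaCl, 5% DMSO, 0.1% Triton X-100; compounds at 100 µM final injected twice, 120 s association, 300 s dissociation, 50 µL/min; double referencing with blanks and DMSO calibration.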

Escherichia coli = test: Inhibition of Escherichia coli RNA polymerase at 200 uM preincubated for 10 mins prior to DNA template and NTPs addition measured after 10 mins by [5,6-3H]-UTP incorporation assay relative to control
Outline: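 E. coli RNA polymerase holoenzyme (1 unit) in 40 mM Tris-HCl pH 7.5, 150 mM KCl, 10 mM MgCl2, 10 mM DTT, 0.1% CHAPS, RNase inhibitor, 2% final DMSO; preincubated with compound 10 min at 25 °C; started with plasmid DNA template plus 400 µM ATP/CTP/GTP, 100 µM UTP and [5,6-3H]-UTP, 10 min at 37 °C; TCA-precipitated RNA counted by scintillation.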

Pseudomonas aeruginosa [5] = test: Competitive binding affinity to Pseudomonas aeruginosa recombinant His6-tagged PqsD ACoA-channel expressed in Escherichia coli BL21(lambda DE3) at 100 uM by SPR analysis in presence of (2-nitrophenyl)methanol; outline: as §1
Pseudomonas aeruginosa [6] = test: Inhibition of anthraniloyl coenzyme A binding to Pseudomonas aeruginosa recombinant His6-tagged PqsD ACoA-channel expressed in Escherichia coli BL21(lambda DE3) by SPR analysis
[7] = Binding affinity to Pseudomonas aeruginosa recombinant His6-tagged PqsD expressed in Escherichia coli BL21(lambda DE3) measured every 180 seconds by isothermal titration calorimetric analysis
Outline: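 ITC at 25 °C in PBS pH 7.4, 10% glycerol, 5% DMSO; 100 µM His6-PqsD in cell titrated with 2 µL injections of 1.0 mM ligand every 180 s; ligand diluted 1:20 from 20 mM DMSO stock; protein quantified by A280 (ε 17,780 M−1 cm−1); stoichiometry and KD fitted.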

Pseudomonas aeruginosa [8] = test: Competitive binding affinity to Pseudomonas aeruginosa recombinant His6-tagged PqsD ACoA-channel expressed in Escherichia coli BL21(lambda DE3) at 1 mM by saturation transfer difference NMR analysis in presence of (2-nitrophenyl)(phenyl)methanol
Pseudomonas aeruginosa [9] = test: Binding affinity to Pseudomonas aeruginosa recombinant His6-tagged PqsD ACoA-channel expressed in Escherichia coli BL21(lambda DE3) at 25 uM after 30 mins by LC-ESI-MS analysis
Outline: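 PqsD (25 µM) preincubated 30 min at 37 °C with compound (25 µM) in 0.05 M Tris-HCl pH 8.0, 0.5% DMSO; DTT added, then reversed-phase HPLC (C8, water/acetonitrile with 0.05% TFA gradient, 45 °C) coupled to ESI high-resolution TOF MS to detect intact protein–inhibitor adduct mass.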

Pseudomonas aeruginosa [10] = test: Binding affinity to tryptically digested Pseudomonas aeruginosa recombinant His6-tagged PqsD ACoA-channel expressed in Escherichia coli BL21(lambda DE3) at 10 uM after 60 mins by MALDI-TOF-MS analysis
Outline: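 PqsD (10 µM) and compound (10 µM) preincubated 60 min at 37 °C in 0.05 M MOPS pH 7.0, 0.005% Triton X-100, 0.5% DMSO; buffer exchanged to 0.05 M NH4HCO3 pH 8.1 by diafiltration, trypsin digestion overnight, DTT added; peptides analysed by MALDI-TOF in positive reflector mode, tracking the Cys112-containing fragment.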

Compound	pIC50 [1]	Activity (Pseudomonas aeruginosa [2])	also measured
COc1ccc(-c2cc(NC(=O)NCC(=O)O)c(C(=O)O)s2)cc1	5.15	–	–
COc1ccc(-c2cc(NC(N)=O)c(C(=O)O)s2)cc1	3.77	Active	RU (Pseudomonas aeruginosa [3]): 6; RU (Pseudomonas aeruginosa [4]): 25
COc1ccc(-c2cc(NC(=O)N[C@@H](C)C(=O)O)c(C(=O)O)s2)cc1	5.70	–	inhibition (Escherichia coli): 10%
CCN(Cc1ccccc1)C(=O)Nc1cc(-c2ccc(OC)cc2)sc1C(=O)O	5.22	Active	Activity (Pseudomonas aeruginosa [5]): inactive; inhibition (Pseudomonas aeruginosa [6]): Active; Activity (Pseudomonas aeruginosa [4]): Active; pKd [7]: 5.20
COc1ccc(-c2cc(NC(=O)NCCc3ccccc3)c(C(=O)O)s2)cc1	4.24	–	–

More lines, main results first:

pIC50 [1]	Activity (Pseudomonas aeruginosa [2])	Compound	also measured
4.59	–	COc1ccc(-c2cc(NC(=O)N[C@H](Cc3ccccc3)C(=O)O)c(C(=O)O)s2)cc1	–
4.27	–	COc1ccc(-c2cc(NC(=O)N[C@H](C)C(=O)O)c(C(=O)O)s2)cc1	–
6.30	Active	COc1ccc(-c2cc(NC(=O)N[C@@H](Cc3ccccc3)C(=O)O)c(C(=O)O)s2)cc1	inhibition (Escherichia coli): 10%; Activity (Pseudomonas aeruginosa [8]): Active
5.70	–	O=C(CCl)Nc1ccc(-c2cc(NC(=O)N[C@@H](Cc3ccccc3)C(=O)O)c(C(=O)O)s2)cc1	Activity (Pseudomonas aeruginosa [9]): Active; Activity (Pseudomonas aeruginosa [10]): Active
4.70	Active	NC(=O)Nc1cc(-c2ccc(Oc3ccccc3)cc2)sc1C(=O)O	Activity (Pseudomonas aeruginosa [5]): Active; Activity (Pseudomonas aeruginosa [4]): Active
4.25	–	COc1ccc(-c2cc(NC(=O)NC(C)(C)C(=O)O)c(C(=O)O)s2)cc1	–
4.43	–	COc1ccc(-c2cc(NC(=O)NCCC(=O)O)c(C(=O)O)s2)cc1	–
